Calls of active or inactive are those of the source. No cut-off for these calls is given here.
Assays:
[1] = tested on: Human immunodeficiency virus 1; test: Antiviral activity against HIV-1 3B infected in human MT4 cells assessed as inhibition of virus-induced cytopathic effect after 5 days; type: functional, organism-based; conditions: Human immunodeficiency virus 1, 3B, MT4, 120 h
In short: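 MT-4 cells infected with HIV-1 IIIB at ~100 times the CCID50 per ml, mixed 1:1 with serial compound dilutions, incubated at 37 °C for 5 days. Viable cell number then determined. EC50 = concentration reducing virus-induced cytopathicity by 50%.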

[2] = tested on: Human immunodeficiency virus 1; test: Antiviral activity against NNRTI-resistant HIV-1 RES056 harboring reverse transcriptase K103N/Y181C double mutant; type: functional, organism-based
In short: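 MT-4 cells were infected with virus at about 100 times the CCID50 per ml of cell suspension and mixed with serial compound dilutions. They were incubated 5 days at 37 °C, then viable cells were counted. EC50 is the concentration that reduces virus-induced cytopathic effect by 50%. Cytotoxicity was measured in parallel in MT-4 cells.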

[3] = Selectivity index, ratio of CC50 for human MT4 cells to EC50 for HIV-1 3B; type: toxicity, cell-based; conditions: read-out: Ratio CC50/EC50
In short: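 Calculated as CC50/EC50, both from MT-4 cells: CC50 from the parallel viability assay, EC50 from the 5-day HIV-1 IIIB cytopathicity assay.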

[4] = tested on: Human immunodeficiency virus 2; test: Antiviral activity against HIV-2 ROD; type: functional, organism-based; conditions: ISOLATE ROD
[5] = molecular target: Human immunodeficiency virus type 1 reverse transcriptase (Human immunodeficiency virus 1, UniProt Q72547); test: Inhibition of GST-tagged recombinant wild type HIV-1 reverse transcriptase p66/p51 RNA-dependent DNA polymerase activity expressed in Escherichia coli JM109 using dTTP as substrate after 40 mins by spectrofluorometric analysis
[6] = Cytotoxicity against human MT4 cells assessed as cell viability; type: cell-based
In short: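 Uninfected MT-4 cells run in parallel with the antiviral assay. CC50 = concentration reducing MT-4 cell viability by 50%.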

| Structure (SMILES) | EC50 [1] [µM] | Activity [2] | selectivity ratio [3] | Activity [4] | IC50 [5] [µM] | CC50 [6] [µM] |
| --- | --- | --- | --- | --- | --- | --- |
| COC(=O)c1ccc(NC(=O)CSc2nc3ccc(Cl)cc3n2Cc2cc(C)cc(C)c2)c(Cl)c1 | > 105 | inactive | < 1 | inactive | > 227 | 105 |
| COC(=O)c1ccc(NC(=O)CSc2nc3ccc(Cl)cc3n2S(=O)(=O)c2cc(C)cc(C)c2)c(Cl)c1 | 4.82 | inactive | ≥ 27 | inactive | 37.6 | ≥ 130 |
| O=C1Nc2ccc(Cl)cc2[C@@](C#CC2CC2)(C(F)(F)F)O1 [EFAVIRENZ] | 0.006 |  |  |  |  | > 6.34 |
| Cc1cc(C)cc(S(=O)(=O)n2c(SCC(=O)Nc3ccccc3Br)nc3ccccc32)c1 | 0.06 | inactive | ≥ 3930 | inactive | 0.18 |  |
| Cc1cc(C)cc(Cn2c(=S)[nH]c3ccc(Cl)cc32)c1 |  | inactive | 4 | inactive |  |  |
| Cc1ccnc2c1NC(=O)c1cccnc1N2C1CC1 [NEVIRAPINE] |  |  |  |  |  | > 15 |
| Cc1cc(C)cc(S(=O)(=O)n2c(SCC(=O)Nc3ccc(C)cc3Cl)nc3ccccc32)c1 | 0.04 | inactive | 135 | inactive | 0.55 | 5.4 |
| Cc1cc(C)cc(Cn2c(=S)[nH]c3ccccc32)c1 | 1.3 | inactive | 4 | inactive | 27.2 | 5.74 |
| Cc1cc(C)cc(Cn2c(SCC(=O)Nc3ccccc3[N+](=O)[O-])nc3ccccc32)c1 | 1.05 | inactive | 184 | inactive | 3.91 | 194 |
| Cc1cc(C)cc(S(=O)(=O)n2c(=S)[nH]c3ccc(Cl)cc32)c1 | 0.05 | inactive | 1860 | inactive | 1.76 | 93.1 |
| Cc1cc(C)cc(S(=O)(=O)n2c(SCC(=O)Nc3ccc(S(N)(=O)=O)cc3Cl)nc3ccc(Cl)cc32)c1 | 0.62 | inactive | 38 | inactive | 3.04 | 23.4 |
| Cc1cc(C)cc(Cn2c(SCC(=O)Nc3ccccc3Br)nc3ccccc32)c1 | 1.12 | inactive | ≥ 128 | inactive | 15 | ≥ 144 |
| Cc1cc(C)cc(S(=O)(=O)n2c(SCC(=O)Nc3ccccc3Cl)nc3ccc(Cl)cc32)c1 | 1.77 | inactive | 56 | inactive | 18.6 | 99.3 |
| Cc1cc(C)cc(S(=O)(=O)n2c(=S)[nH]c3ccccc32)c1 | 0.09 | inactive | 455 | inactive | 1.35 | 41 |
| Cc1cc(C)cc(S(=O)(=O)n2c(SCC(=O)Nc3ccccc3[N+](=O)[O-])nc3ccccc32)c1 | 0.04 | inactive | ≥ 652 | inactive | 100 | ≥ 26.1 |
| Cc1cc(C)cc(S(=O)(=O)n2c(SCC(=O)Nc3ccccc3Br)nc3ccc(Cl)cc32)c1 | 3.86 | inactive | 37 | inactive | 63.5 | 145 |
| Cc1cc(C)cc(Cn2c(SCC(=O)Nc3ccccc3[N+](=O)[O-])nc3ccc(Cl)cc32)c1 | ≥ 26 | inactive | ≤ 5 | inactive | > 249 | 131 |

| Structure (SMILES) | EC50 [1] [µM] | Activity [2] | selectivity ratio [3] | Activity [4] | IC50 [5] [µM] | CC50 [6] [µM] |
| --- | --- | --- | --- | --- | --- | --- |
| Cc1cc(C)cc(Cn2c(SCC(=O)Nc3ccc(C)cc3Cl)nc3ccc(Cl)cc32)c1 | > 79.3 | inactive | < 1 | inactive | > 248 | 79.3 |
| COC(=O)c1ccc(NC(=O)CSc2nc3ccccc3n2Cc2cc(C)cc(C)c2)c(Cl)c1 | 6.03 | inactive | 32 | inactive | 40.3 | 191 |
| Cc1cc(C)cc(Cn2c(SCC(=O)Nc3ccc(S(N)(=O)=O)cc3Cl)nc3ccccc32)c1 | 0.21 | inactive | 530 | inactive | 1.02 | 111 |
| Cc1cc(C)cc(Cn2c(SCC(=O)Nc3ccccc3Cl)nc3ccccc32)c1 | 1.12 | inactive | 99 | inactive | 42.1 | 111 |
| Cc1cc(C)cc(Cn2c(SCC(=O)Nc3ccc(S(N)(=O)=O)cc3Cl)nc3ccc(Cl)cc32)c1 | ≥ 22.6 | inactive | < 1 | inactive | 86.6 | ≥ 18.6 |
| Cc1cc(C)cc(Cn2c(SCC(=O)Nc3ccc(C)cc3Cl)nc3ccccc32)c1 | 1.53 | inactive | 32.1 | inactive | 179 | 49.1 |
| Cc1cc(C)cc(Cn2c(SCC(=O)Nc3ccccc3Cl)nc3ccc(Cl)cc32)c1 | 19.6 | inactive | 7 | inactive | > 255 | 141 |
| Cc1cc(C)cc(S(=O)(=O)n2c(SCC(=O)Nc3ccccc3[N+](=O)[O-])nc3ccc(Cl)cc32)c1 | 1.3 | inactive | > 182 | inactive | 37 | > 235 |
| Cc1cc(C)cc(S(=O)(=O)n2c(SCC(=O)Nc3ccccc3Cl)nc3ccccc32)c1 | 0.088 | inactive | 1220 | inactive | 51.9 | 107 |
| Cc1cc(C)cc(Cn2c(SCC(=O)Nc3ccccc3Br)nc3ccc(Cl)cc32)c1 | 32.5 | inactive | 5 | inactive | > 233 | 174 |
| Cc1cc(C)cc(Cn2c(SCC(=O)Nc3ccc(S(C)(=O)=O)cc3Cl)nc3ccccc32)c1 | 0.54 | inactive | 196 | inactive | 1.93 | 106 |
| Cc1cc(C)cc(S(=O)(=O)n2c(SCC(=O)Nc3ccc(C)cc3Cl)nc3ccc(Cl)cc32)c1 | 1.57 | inactive | > 149 | inactive | 46.4 | > 234 |
| Cc1cc(C)cc(S(=O)(=O)n2c(SCC(=O)Nc3ccc(S(C)(=O)=O)cc3Cl)nc3ccccc32)c1 | 0.04 | inactive | > 5540 | inactive | 0.12 | > 222 |
| Cc1cc(C)cc(S(=O)(=O)n2c(SCC(=O)Nc3ccc(S(C)(=O)=O)cc3Cl)nc3ccc(Cl)cc32)c1 | 0.5 | inactive | 7 | inactive | 2.61 | 3.59 |
| Cc1cc(C)cc(Cn2c(SCC(=O)Nc3ccc(S(C)(=O)=O)cc3Cl)nc3ccc(Cl)cc32)c1 | > 88.8 | inactive | < 1 | inactive | 70.5 | 88.8 |
| Cc1cc(C)cc(S(=O)(=O)n2c(SCC(=O)Nc3ccc(S(N)(=O)=O)cc3Cl)nc3ccccc32)c1 | 0.02 | inactive | 1280 | inactive | 18.5 | 25.6 |
| COC(=O)c1ccc(NC(=O)CSc2nc3ccccc3n2S(=O)(=O)c2cc(C)cc(C)c2)c(Cl)c1 | 0.11 | inactive | 1320 | inactive | 162 | 145 |

From ChEMBL document CHEMBL3112470, “Design and synthesis of N₁-aryl-benzimidazoles 2-substituted as novel HIV-1 non-nucleoside reverse transcriptase inhibitors” (Bioorg Med Chem, 2014)
